# Results reported in ChEMBL document CHEMBL1156500, “Characterization of the metabolic activation of hepatitis C virus nucleoside inhibitor beta-D-2'-Deoxy-2'-fluoro-2'-C-methylcytidine (PSI-6130) and identification of a novel active 5'-triphosphate species” (J Biol Chem, 2007).
# Key:
# Hepatitis C virus [1] = assay: Inhibition of RNA synthesis activity of […]
# Hepatitis C virus [2] = assay: Inhibition of RNA synthesis activity of […] 1b Con1 replicase; set-up: species or system Hepatitis C virus subtype 1b
# How it was run: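 Membrane-associated native replication complexes were isolated from 2209-23 replicon cells, with 20 μl reactions. One format used 2.5×10^6 cell equivalents for 60 min. The other used 3.1×10^6 cell equivalents for 90 min in 50 mM HEPES pH 7.5, 5 mM MgCl2, actinomycin D, 1 mM ATP/GTP/CTP, 0.4 μM [α-33P]UTP and a creatine phosphate regeneration system.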
# Hepatocyte = assay: Drug uptake in human hepatocyte assessed as time needed for triphosphate to be reduced to half of maximum level; type: ADME, cell-based, Liver; settings: hepatocytes
# How it was run: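 Hepatocytes from 4 donors were loaded for 24 h with 2 μM 3H-drug (10 μCi/ml), washed, and placed in drug-free medium. Duplicate samples were taken 0–72 h later and analysed for triphosphates by radio-HPLC. Half-life came from a single-phase exponential decay fit, mean ± S.D. (n = 4).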
IC50 (Hepatitis C virus [2]),"IC50 (Hepatitis C virus [1]; Hepatitis C virus, Con1)",t1/2 (Hepatocyte),Structure (SMILES),"Km (Hepatitis C virus [1]; Hepatitis C virus subtype 1b, Con1)",Ki (Hepatitis C virus [1])
,,,Nc1ccn([C@@H]2O[C@H](COP(=O)(O)OP(=O)(O)OP(=O)(O)O)[C@@H](O)[C@H]2O)c(=O)n1,0.22 µM,
0.34 µM,0.13 µM,4.7 h,C[C@@]1(F)[C@H](O)[C@@H](COP(=O)(O)OP(=O)(O)OP(=O)(O)O)O[C@H]1n1ccc(N)nc1=O [PSI-6130-TP],,0.023 µM
